Assay results taken from ChEMBL document CHEMBL4251567 (Eur J Med Chem, 2018).
Each block holds one molecule with its values, some of them ahead of it.

How the values were obtained:
[1] = target: Histone deacetylase 2 (Homo sapiens) (UniProt Q92769); test: Inhibition of HDAC2 in human HeLa-S3 cell lysates assessed as remaining activity at 2 x 10^-6 M preincubated for 15 mins followed by HDAC-Glo substrate addition measured after 30 to 40 mins by fluorimetric method relative to control
How it was run: (§1)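 Same antibody-capture format as the other class I isoforms. HeLa-S3 lysate added at 100 μg/mL for HDAC1 and HDAC2, 1 h at 4 °C, then washed. Inhibitor in DMSO preincubated 15 min at RT; HDAC-Glo reagent added and luminescence read after 30-40 min. Concentrations are final. Signal corrected against a well without antibody; activity expressed as % of DMSO control.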

[2] = target: Histone deacetylase 1 (Homo sapiens) (UniProt Q13547); test: Inhibition of HDAC1 in human HeLa-S3 cell lysates assessed as remaining activity at 1.25 uM preincubated for 15 mins followed by HDAC-Glo substrate addition measured after 30 to 40 mins by […] relative to control
Histone deacetylase 1 (Homo sapiens), sequence (Q13547 whole entry): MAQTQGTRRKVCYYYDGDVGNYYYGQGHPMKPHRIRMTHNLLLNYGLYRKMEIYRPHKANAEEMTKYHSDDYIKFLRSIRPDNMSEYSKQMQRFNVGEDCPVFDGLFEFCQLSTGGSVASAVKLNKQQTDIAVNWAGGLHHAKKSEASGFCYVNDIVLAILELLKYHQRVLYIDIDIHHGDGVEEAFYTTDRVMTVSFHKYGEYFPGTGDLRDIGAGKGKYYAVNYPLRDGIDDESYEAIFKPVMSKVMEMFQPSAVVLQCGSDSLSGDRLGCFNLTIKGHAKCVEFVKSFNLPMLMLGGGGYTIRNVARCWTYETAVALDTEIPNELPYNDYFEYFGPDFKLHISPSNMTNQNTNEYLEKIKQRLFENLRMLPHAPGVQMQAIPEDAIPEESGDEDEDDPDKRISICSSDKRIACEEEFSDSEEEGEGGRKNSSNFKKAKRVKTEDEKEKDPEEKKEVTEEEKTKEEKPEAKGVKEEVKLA
How it was run: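 HDAC1 was captured from HeLa-S3 lysate (100 μg/mL) onto wells precoated with anti-HDAC1 antibody (10 μg/mL, carbonate buffer pH 9.4) and milk-blocked, 1 h at 4 °C, then washed. Inhibitor in DMSO was added in HDAC-Glo buffer for 15 min at room temperature. HDAC-Glo reagent was added and luminescence read after 30-40 min. Concentrations are final. No-antibody background subtracted; % of DMSO control.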

[3] = target: T1, Protein deacetylase HDAC6 (Homo sapiens) (UniProt Q9UBN7); test: Inhibition of HDAC6 in human HeLa-S3 cell lysates assessed as remaining activity at 1.25 uM preincubated for 15 mins followed by HDAC-Glo substrate addition measured after 30 to 40 mins by […] relative to control
T1 sequence (whole entry): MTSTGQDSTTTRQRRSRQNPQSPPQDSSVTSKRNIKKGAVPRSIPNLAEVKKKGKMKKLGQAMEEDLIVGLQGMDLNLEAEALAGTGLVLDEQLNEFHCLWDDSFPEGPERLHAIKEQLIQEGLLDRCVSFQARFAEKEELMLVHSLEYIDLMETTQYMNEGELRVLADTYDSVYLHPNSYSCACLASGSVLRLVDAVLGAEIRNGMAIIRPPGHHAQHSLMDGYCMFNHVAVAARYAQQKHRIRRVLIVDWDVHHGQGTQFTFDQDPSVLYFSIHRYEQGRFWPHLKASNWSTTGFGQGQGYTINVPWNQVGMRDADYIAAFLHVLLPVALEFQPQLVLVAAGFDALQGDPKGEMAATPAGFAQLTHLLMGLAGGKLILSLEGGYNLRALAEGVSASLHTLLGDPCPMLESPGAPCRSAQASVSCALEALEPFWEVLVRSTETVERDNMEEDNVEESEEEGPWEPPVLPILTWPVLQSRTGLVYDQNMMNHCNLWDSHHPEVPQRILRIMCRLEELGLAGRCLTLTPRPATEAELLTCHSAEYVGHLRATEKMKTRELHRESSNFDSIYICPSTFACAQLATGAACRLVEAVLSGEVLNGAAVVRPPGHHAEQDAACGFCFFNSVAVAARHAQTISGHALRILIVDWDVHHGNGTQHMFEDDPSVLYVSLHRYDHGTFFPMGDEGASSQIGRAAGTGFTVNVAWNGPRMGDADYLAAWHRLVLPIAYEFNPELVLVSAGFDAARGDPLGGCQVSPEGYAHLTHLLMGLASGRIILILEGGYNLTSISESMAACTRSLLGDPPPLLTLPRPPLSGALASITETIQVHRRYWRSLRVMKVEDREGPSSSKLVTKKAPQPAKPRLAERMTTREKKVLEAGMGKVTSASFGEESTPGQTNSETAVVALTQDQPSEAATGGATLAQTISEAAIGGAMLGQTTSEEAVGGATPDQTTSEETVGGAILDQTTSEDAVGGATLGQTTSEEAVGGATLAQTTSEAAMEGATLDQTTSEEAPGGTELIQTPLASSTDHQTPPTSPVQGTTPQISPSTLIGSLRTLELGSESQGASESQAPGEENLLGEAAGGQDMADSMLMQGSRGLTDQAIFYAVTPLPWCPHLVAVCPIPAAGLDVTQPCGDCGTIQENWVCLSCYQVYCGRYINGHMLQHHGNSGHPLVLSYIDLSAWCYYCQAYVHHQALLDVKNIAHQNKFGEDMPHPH
How it was run: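 HDAC6 captured on an anti-HDAC6 antibody-coated plate (2 μg/mL, pH 9.4 carbonate buffer, milk-blocked). HeLa-S3 lysate loaded at 1 mg/mL, 1 h at 4 °C, then washed. 15 min RT preincubation with inhibitor in DMSO; HDAC-Glo reagent added, luminescence read at 30-40 min. Concentrations are final. Background = no-antibody well; values are % activity versus DMSO control.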

[4] = target: Histone deacetylase 3 (Homo sapiens) (UniProt O15379); test: Inhibition of HDAC3 in human HeLa-S3 cell lysates assessed as remaining activity at 1.25 uM preincubated for 15 mins followed by HDAC-Glo substrate addition measured after 30 to 40 mins by […] relative to control
Histone deacetylase 3 (Homo sapiens), sequence (O15379 whole entry): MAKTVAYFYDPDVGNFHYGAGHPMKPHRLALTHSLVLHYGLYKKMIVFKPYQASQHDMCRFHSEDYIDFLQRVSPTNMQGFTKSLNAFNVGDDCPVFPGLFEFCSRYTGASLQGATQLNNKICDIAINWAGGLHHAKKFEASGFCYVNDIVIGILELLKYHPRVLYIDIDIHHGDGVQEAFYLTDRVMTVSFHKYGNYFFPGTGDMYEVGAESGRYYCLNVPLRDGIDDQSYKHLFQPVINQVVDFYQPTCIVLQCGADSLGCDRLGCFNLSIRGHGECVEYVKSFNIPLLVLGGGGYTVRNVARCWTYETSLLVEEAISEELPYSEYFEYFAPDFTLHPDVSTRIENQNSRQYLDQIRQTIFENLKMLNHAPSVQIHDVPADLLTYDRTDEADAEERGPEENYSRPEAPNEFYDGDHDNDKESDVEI
How it was run: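 Antibody-capture (ELISA-type) assay: HDAC antibody coated in carbonate/bicarbonate buffer pH 9.4, wells blocked with 5% milk in TBST. HeLa-S3 lysate added at 1 mg/mL for HDAC3, 1 h at 4 °C, then washed. Inhibitor in DMSO preincubated 15 min at RT in HDAC-Glo buffer. HDAC-Glo reagent added, luminescence read after 30-40 min. Concentrations are final. Background = no-antibody well; activity given as % of DMSO control.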

[5] = target: T2, Histone deacetylase 8 (Homo sapiens) (UniProt Q9BY41); test: Inhibition of human recombinant full-length C-terminal His-tagged HDAC8 expressed in baculovirus infected Sf9 insect cell assessed as remaining activity at 8 x 10^-7 M preincubated for 15 mins followed by HDAC-Glo substrate addition measured after 30 mins by fluorimetric method rel;ative to control
T2 sequence (whole entry): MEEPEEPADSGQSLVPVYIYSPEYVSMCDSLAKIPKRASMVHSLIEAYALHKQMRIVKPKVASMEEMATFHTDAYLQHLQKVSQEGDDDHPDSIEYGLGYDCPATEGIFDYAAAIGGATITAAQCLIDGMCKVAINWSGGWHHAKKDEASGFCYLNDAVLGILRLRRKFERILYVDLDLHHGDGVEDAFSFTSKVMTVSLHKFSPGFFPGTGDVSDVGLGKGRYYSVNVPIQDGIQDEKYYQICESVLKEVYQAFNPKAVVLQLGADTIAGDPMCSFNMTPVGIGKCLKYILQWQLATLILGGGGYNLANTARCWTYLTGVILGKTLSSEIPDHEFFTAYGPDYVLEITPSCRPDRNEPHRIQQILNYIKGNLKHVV
How it was run: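 Recombinant HDAC8 (75 ng) preincubated 15 min at RT with inhibitor in DMSO in HDAC-Glo buffer. HDAC-Glo reagent added and luminescence read 30 min later. Background taken from a reaction without enzyme; activity as % of DMSO control.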

[6] = target: Histone deacetylase 2 (Homo sapiens) (UniProt Q92769); test: Inhibition of HDAC2 in human HeLa-S3 cell lysates assessed as remaining activity at 5 uM preincubated for 15 mins followed by HDAC-Glo substrate addition measured after 30 to 40 mins by […] relative to control; how it was run: as §1

Histone deacetylase 2 (Homo sapiens), sequence (Q92769 whole entry, canonical isoform): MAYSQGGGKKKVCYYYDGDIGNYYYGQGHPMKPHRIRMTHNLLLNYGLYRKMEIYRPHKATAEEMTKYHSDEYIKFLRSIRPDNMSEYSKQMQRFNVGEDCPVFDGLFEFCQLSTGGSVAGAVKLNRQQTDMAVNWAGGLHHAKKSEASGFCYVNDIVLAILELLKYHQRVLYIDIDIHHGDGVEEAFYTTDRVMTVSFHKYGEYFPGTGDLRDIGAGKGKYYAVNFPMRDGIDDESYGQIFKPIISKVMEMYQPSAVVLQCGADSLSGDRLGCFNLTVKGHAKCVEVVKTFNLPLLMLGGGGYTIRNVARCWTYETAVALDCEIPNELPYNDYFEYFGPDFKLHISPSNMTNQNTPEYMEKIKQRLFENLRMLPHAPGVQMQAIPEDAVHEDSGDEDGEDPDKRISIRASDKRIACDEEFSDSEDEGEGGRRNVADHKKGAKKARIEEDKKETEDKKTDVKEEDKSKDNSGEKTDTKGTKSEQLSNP

Activity [1]: 69%
Structure (SMILES): CCC(CCCC(=O)Nc1ccccc1)CCC(=O)NO (stereo unspecified)

Activity [2]: 97%
Activity [3]: 21%
Activity [4]: 100%
Structure (SMILES): CCCCCCC(CCCC(=O)Nc1ccccc1)CCC(=O)NO (stereo unspecified)

Activity [5]: 19%
Structure (SMILES): O=C(CC[C@H](CCCC(=O)Nc1ccccc1)Cc1ccccc1)NO

Activity [6]: 92%
Structure (SMILES): O=C(CCC(CCCC(=O)Nc1ccccc1)Cc1ccccc1)NO (racemic)
